Test results as given in ChEMBL document CHEMBL1121850, “Synthesis of peptide analogues of prothrombin precursor sequence 5-9. Substrate specificity of vitamin K dependent carboxylase” (J Med Chem, 1981).
Numbered stars: 1 amine (or outer) side, 2 acyl side, 3 side chain; on linkers, the order of the positions; unused ones are H or OH. Square brackets hold non-standard residues; d marks the D form. Peptide text beside a SMILES is read from it. * marks the point of attachment. ξ: configuration not given here. Pyrrolidin1yl(2S-Ac) = CC(=O)[C@@H]1CCCN1*; ξF = NC(Cc1ccccc1)C(=O)O; X1 = CO[C@H](CC(C)C)N*; Boc = CC(C)(C)OC(=O)*; CO = O=C([*:1])[*:2]; OtBu = CC(C)(C)O*

Columns and labels:
[1] = biological target: T1, Vitamin K-dependent gamma-carboxylase (Rattus norvegicus) (UniProt O88496); experiment: Relative activity for […] rat liver vitamin K dependent carboxylase mediated carboxylation of pentapeptide at 1 mM.; type: functional, tissue-based
T1 sequence (whole entry): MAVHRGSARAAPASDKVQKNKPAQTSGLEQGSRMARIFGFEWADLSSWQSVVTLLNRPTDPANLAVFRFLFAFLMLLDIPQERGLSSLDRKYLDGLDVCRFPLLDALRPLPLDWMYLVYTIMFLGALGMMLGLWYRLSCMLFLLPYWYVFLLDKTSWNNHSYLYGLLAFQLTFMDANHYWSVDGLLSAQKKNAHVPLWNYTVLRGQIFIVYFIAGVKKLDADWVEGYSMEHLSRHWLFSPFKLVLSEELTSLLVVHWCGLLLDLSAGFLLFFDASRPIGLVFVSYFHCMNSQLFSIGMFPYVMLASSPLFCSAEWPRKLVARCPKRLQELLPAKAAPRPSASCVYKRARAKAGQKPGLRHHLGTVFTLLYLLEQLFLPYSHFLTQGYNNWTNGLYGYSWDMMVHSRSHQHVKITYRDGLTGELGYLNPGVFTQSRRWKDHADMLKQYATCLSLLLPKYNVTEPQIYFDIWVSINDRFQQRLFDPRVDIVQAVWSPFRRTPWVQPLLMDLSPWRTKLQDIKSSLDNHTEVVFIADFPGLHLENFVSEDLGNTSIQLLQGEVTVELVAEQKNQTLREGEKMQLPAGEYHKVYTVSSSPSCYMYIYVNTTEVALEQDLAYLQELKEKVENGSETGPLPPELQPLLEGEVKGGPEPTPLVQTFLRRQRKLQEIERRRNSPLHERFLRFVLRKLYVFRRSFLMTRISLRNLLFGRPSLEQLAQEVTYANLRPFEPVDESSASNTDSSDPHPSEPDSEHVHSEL
Summary of the method: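 Carboxylase source was Triton-solubilized liver microsomes from vitamin K-deficient rats, pellets KCl-washed. Peptide at 1 mM was incubated with NaH¹⁴CO₃ and vitamin K-H₂ (in ethanol) at 17 °C for 10–20 min. Read-out was ¹⁴CO₂ in TCA-soluble material, with the ethanol-only background subtracted. Activity is given as % of the 1 mM reference pentapeptide on the same preparation; duplicate incubations.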

[2] = Michaelis constant was determined; type: ADME

Compound	Relative activity [1]	Km [2]
CC(C)C[C@H](NC(=O)[C@H](CCC(=O)O)NC(=O)[C@H](CC(C)C)NC(=O)[C@H](CCC(=O)O)NC(=O)[C@H](Cc1ccccc1)NC(=O)O)C(=O)O (HELM PEPTIDE1{[O=C(O)[*:2]].F.E.L.E.L}$$$$V2.0)	< 1%	–
COC(=O)NC(=O)[C@H](CC(C)C)NC(=O)[C@H](CCC(=O)O)NC(=O)C(CCC(=O)O)NC(=O)OC(C)(C)C (stereo partly drawn)	< 1%	–
COC(=O)NC(=O)[C@H](CCC(=O)O)NC(=O)[C@H](C)NC(=O)[C@H](CCC(=O)O)NC(=O)OC(C)(C)C	4%	–
COC(=O)[C@H](CC(C)C)NC(=O)[C@H](CCC(=O)O)NC(=O)[C@@H](CCC(=O)O)NC(=O)OC(C)(C)C	< 1%	–
CC(C)C[C@H](NC(=O)[C@H](CCC(=O)O)NC(=O)[C@H](CCC(=O)O)NC(=O)CNC(=O)[C@@H](N)Cc1ccccc1)C(=O)O (H-FGEEL-OH)	4%	–
COC(=O)[C@H](CC(C)C)NC(=O)[C@@H](CCC(=O)O)NC(=O)[C@H](CCC(=O)O)NC(=O)[C@H](CC(C)C)NC(=O)[C@H](Cc1ccccc1)NC(=O)OC(C)(C)C	< 1%	–
COC(=O)[C@H](CCC(=O)O)NC(=O)[C@H](C)NC(=O)[C@H](CCC(=O)O)NC(=O)[C@H](CC(C)C)NC(=O)OC(C)(C)C (HELM PEPTIDE1{[CC(C)(C)OC(=O)[*:2]].L.E.A.E.[CO[*:1]]}$$$$V2.0)	46%	–
CCC(=O)N[C@@H](Cc1ccccc1)C(=O)N[C@@H](CC(C)C)C(=O)N[C@@H](CCC(=O)O)C(=O)N[C@@H](CCC(=O)O)C(=O)N[C@@H](CC(C)C)C(=O)O (HELM PEPTIDE1{[CCC(=O)[*:2]].F.L.E.E.L}$$$$V2.0)	149%	–
COC(=O)[C@H](CC(C)C)NC(=O)[C@H](CCC(=O)O)NC(=O)[C@@H](CCC(=O)O)NC(=O)[C@H](CC(C)C)NC(=O)[C@H](Cc1ccccc1)NC(=O)OC(C)(C)C	< 1%	–
CC(C)C[C@H](NC(=O)[C@H](CO)NC(=O)[C@H](CCC(=O)O)NC(=O)[C@H](CC(C)C)NC(=O)[C@H](C)NC(=O)[C@H](CCC(=O)O)NC(=O)[C@@H](N)Cc1ccccc1)C(=O)O (H-FEALESL-OH)	6%	–
COC(=O)[C@H](CC(C)C)NC(=O)[C@@H](CCC(=O)O)NC(=O)[C@@H](CCC(=O)O)NC(=O)[C@H](CC(C)C)NC(=O)[C@H](Cc1ccccc1)NC(=O)OC(C)(C)C	< 1%	–
COC(=O)[C@H](CC(C)C)NC(=O)[C@@H](CCC(=O)O)NC(=O)[C@H](CCC(=O)O)NC(=O)OC(C)(C)C	< 1%	–
CC(C)(C)OC(=O)N[C@H](CCC(=O)O)C(=O)NCc1ccccc1	< 1%	–
COC(=O)[C@H](CC(C)C)NC(=O)[C@H](CCC(=O)O)NC(=O)[C@H](CCC(=O)O)NC(=O)CNC(=O)OC(C)(C)C (HELM PEPTIDE1{[CC(C)(C)OC(=O)[*:2]].G.E.E.L.[CO[*:1]]}$$$$V2.0)	6%	–
CC(C)C[C@H](NC(=O)[C@H](CCC(=O)O)NC(=O)[C@H](CCC(=O)O)NC(=O)[C@@H](N)CC(C)C)C(=O)O (H-LEEL-OH)	8%	–
COC(=O)[C@H](CCC(=O)O)NC(=O)[C@H](C)NC(=O)[C@H](CCC(=O)O)NC(=O)[C@H](CC(C)C)NC(=O)N1CCC[C@H]1C(=O)OC(C)(C)C ({OtBu-Pro-CO}-LEAE-OMe)	19%	–
COC(=O)[C@H](CC(C)C)NC(=O)[C@H](CCC(=O)O)NC(=O)[C@H](CCC(=O)O)NC(=O)[C@H](C)NC(=O)OC(C)(C)C (HELM PEPTIDE1{[CC(C)(C)OC(=O)[*:2]].A.E.E.L.[CO[*:1]]}$$$$V2.0)	19%	–
CC(C)C[C@H](NC(=O)[C@H](CCC(=O)O)NC(=O)[C@H](CCC(=O)O)NC(=O)[C@H](CC(C)C)NC(=O)[C@H](Cc1ccccc1)NC(=O)c1ccccc1)C(=O)O (HELM PEPTIDE1{[O=C(c1ccccc1)[*:2]].F.L.E.E.L}$$$$V2.0)	27%	–
CC(C)(C)OC(=O)N[C@H](CCC(=O)O)C(=O)OCc1ccccc1	5%	–

Compound	Relative activity [1]	Km [2]
CO[C@H](CC(C)C)NC(=O)[C@H](CCC(=O)O)NC(=O)[C@H](CCC(=O)O)NC(=O)[C@H](CC(C)C)NC(=O)C(Cc1ccccc1)NC(=O)OC(C)(C)C (stereo partly drawn) (Boc-[ξF]LEE-X1)	24%	–
COC(=O)NC(=O)[C@H](CC(C)C)NC(=O)[C@H](CCC(=O)O)NC(=O)C(CCSC)NC(=O)CC(C)C (stereo partly drawn)	6%	–
CC(C)C[C@H](NC(=O)[C@H](CCC(=O)O)NC(=O)[C@@H](CCC(=O)O)NC(=O)[C@H](CC(C)C)NC(=O)[C@@H](N)Cc1ccccc1)C(=O)O	100%	4 mM
COC(=O)[C@H](CC(C)C)NC(=O)[C@H](CCC(=O)O)NC(=O)[C@H](CCC(=O)O)NC(=O)CNC(=O)[C@H](Cc1ccccc1)NC(=O)OC(C)(C)C (HELM PEPTIDE1{[CC(C)(C)OC(=O)[*:2]].F.G.E.E.L.[CO[*:1]]}$$$$V2.0)	25%	–
COC(=O)[C@H](CC(C)C)NC(=O)[C@@H](CCC(=O)O)NC(=O)[C@@H](CCC(=O)O)NC(=O)OC(C)(C)C	< 1%	–
COC(=O)NC(=O)[C@H](CC(C)C)NC(=O)[C@H](CCCC(=O)O)NC(=O)C(CCCC(=O)O)NC(=O)OC(C)(C)C (stereo partly drawn)	< 1%	–
COC(=O)[C@H](CC(C)C)NC(=O)[C@H](CCC(=O)O)NC(=O)[C@H](CCC(=O)O)NC(=O)OC(C)(C)C	107%	–
COC(=O)[C@@H](CC(C)C)NC(=O)[C@H](CCC(=O)O)NC(=O)[C@H](CCC(=O)O)NC(=O)OC(C)(C)C	19%	–
COC(=O)[C@@H](CC(C)C)NC(=O)[C@H](CCC(=O)O)NC(=O)[C@H](CCC(=O)O)NC(=O)[C@H](CC(C)C)NC(=O)OC(C)(C)C	77%	–
COC(=O)[C@H](CC(C)C)NC(=O)[C@H](CCC(=O)O)NC(=O)[C@H](CCC(=O)O)NC(=O)[C@@H](CC(C)C)NC(=O)OC(C)(C)C	55%	–
COC(=O)NC(=O)[C@H](CC(C)C)NC(=O)[C@H](CC(=O)O)NC(=O)C(CC(=O)O)NC(=O)OC(C)(C)C (stereo partly drawn)	< 1%	–
CO[C@H](CC(C)C)NC(=O)[C@H](CCC(=O)O)NC(=O)[C@H](CCC(=O)O)NC(=O)[C@H](CC(C)C)NC(=O)OC(C)(C)C	77%	–
COC(=O)NC(=O)[C@H](CC(C)C)NC(=O)[C@H](CC(=O)O)NC(=O)C(CCC(=O)O)NC(=O)OC(C)(C)C (stereo partly drawn)	11%	–
CO[C@@H](CC(C)C)NC(=O)[C@@H](CCC(=O)O)NC(=O)OC(C)(C)C	< 1%	–
CC(C)C[C@H](NC(=O)[C@H](CCC(=O)O)NC(=O)[C@H](CCC(=O)O)NC(=O)[C@H](C)NC(=O)[C@@H](N)Cc1ccccc1)C(=O)O (H-FAEEL-OH)	72%	–
COC(=O)[C@@H](CC(C)C)NC(=O)[C@H](CCC(=O)O)NC(=O)[C@H](CCC(=O)O)NC(=O)[C@@H](CC(C)C)NC(=O)OC(C)(C)C	19%	–
COC(=O)NC(=O)[C@H](CC(C)C)NC(=O)[C@H](CCC(=O)O)NC(=O)C(CC(=O)O)NC(=O)OC(C)(C)C (stereo partly drawn)	11%	–
COC(=O)[C@H](CCC(=O)O)NC(=O)[C@H](C)NC(=O)[C@H](CCC(=O)O)NC(=O)[C@H](CC(C)C)NC(=O)N1CCC[C@H]1C(C)=O ({Pyrrolidin1yl(2S-Ac)-CO}-LEAE-OMe)	25%	–
